One may read the IC50 as the concentration that inhibits the measured activity by half. Usually inhibition stands for how much of the control response was suppressed.

We go through two compounds from ChEMBL document CHEMBL4665656, “Toxicity, bioactivity, release of HS in vivo and pharmaco-kinetics of HS-donors with thiophosphamide structure” (Eur J Med Chem, 2019).

Active and inactive are the calls of the source. The rule behind the calls is not given here.

Data set [1] can be described thus: Solubility of compound in water. It counts as physicochemical. Particulars: buffer.
Data set [2] can be described thus: Kinetic Solubility of compound. In kind it is physicochemical.
Data set [3] can be described thus: Retention time of compound in PBS by LC-MS analysis. In kind it is physicochemical. Particulars: buffer. The procedure, abridged:
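Compound incubated in PBS pH 7.4 or in serum, sampled every 12 h over 36 h, and analysed by LC-MS for parent and product peaks.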

Data set [4] can be described thus: Induction of H2S generation assessed as Cmax Induction of H2S generation assessed as Cmax at 150 uM incubated at 37 degC and pH 7.4 by fluorescence spectrophotometry. It counts as functional. The procedure, abridged: (§1)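 Donor at 150 µM final, mixed with 200 µM sulfonyl-azide fluorescent probe in buffer/acetonitrile (1:9) at set pH. Cuvette held in a water bath at 22 °C or 37 °C, with fluorescence read three times at intervals. H2S was quantified from a Na2S standard curve (0–200 µM, probe 200 µM).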

A short description of data set [5]: Induction of H2S generation assessed as Cmax at 150 uM incubated at 37 degC and pH 1.2 by fluorescence spectrophotometry. In kind it is functional. The essentials:
as §1

Data set [6] is described as follows: Induction of H2S generation assessed as Cmax at 150 uM incubated at 22 degC and pH 7.4 by fluorescence spectrophotometry. It counts as functional. The essentials:
as §1

Data set [7] in a line: Induction of H2S generation assessed as Cmax at 150 uM incubated at 22 degC and pH 8 by fluorescence spectrophotometry. In kind it is functional. The procedure, abridged:
as §1

Data set [8] can be described thus: Drug metabolism in Wistar rat liver homogenate assessed as metabolite 3b retention time incubated for 36 hrs by LC-MS analysis. It counts as ADME, tissue-based. As to conditions: tissue homogenate.
Data set [9] in a line: Drug metabolism in Wistar rat heart homogenate assessed as metabolite formation incubated for 36 hrs by LC-MS. It counts as ADME, tissue-based. As to conditions: tissue homogenate.
Data set [10] can be described thus: Drug metabolism in Wistar rat kidney homogenate assessed as metabolite formation incubated for 36 hrs by LC-MS. In kind it is ADME, tissue-based. Particulars: tissue homogenate.
Another data set concerns HepG2. The data set is described as follows: Cytotoxicity in human HePG2 cells assessed as growth inhibition incubated for 24 hrs by MTT assay. It counts as functional, cell-based. Particulars: HepG2, 24 h. The essentials:
(§2)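 Cells were grown in RPMI 1640 with 10% FBS at 37 °C and 10% CO2, seeded at 6×10^3 cells/well. Exposure was 24 h, with viability by MTT, in triplicate cultures. IC50 was reported as mean ± SD.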
Background: Tetrazolium dyes change colour on reduction, which living cells bring about.

The subject of another data set is MCF7. The data set is described as follows: Cytotoxicity in human MCF-7 cells assessed as growth inhibition incubated for 24 hrs by MTT assay. In kind it is functional, cell-based. Particulars: MCF7, 24 h. The procedure, abridged: as §2
Data set [11] can be described thus: Toxicity in Wistar rat assessed as effect on platelet level at 0.01 mmol/kg, ip, administered daily for 14 days (reference value: 8.57 10^9/L). Particulars: in vivo, 336 h, time 14 day.
A short description of data set [12]: Toxicity in Wistar rat assessed as congested central venous and hepatic sinuses and swollen hepatocytes at 0.01 mmol/kg, ip administered for 14 days. In kind it is organism-based. As to conditions: in vivo, 336 h, time 14 day. The essentials: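 Wistar rats (6/group) dosed ip daily for 14 days with compound in 10% DMSO; vehicle controls received 10% DMSO. Liver, kidney and spleen were fixed in 4% glutaraldehyde, sectioned, H-E stained and examined microscopically.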

The nature of data set [13]: Toxicity in zebra fish assessed as decrease in survival rate at <=20 uM measured after 120 hpf by microscopic analysis relative control. As to conditions: zebrafish. Set-up: species or system Danio rerio. The procedure, abridged: (§3)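 Wild-type AB zebrafish embryos were checked at 4 hpf, and normally developed ones were used. There were 100 embryos per group, split into three replicates, one per well in 200 µL solution under sealing film. Mortality was recorded at 24–168 hpf. Vehicle control was DMF diluted 1:1000. Values are mean ±SD of three independent experiments.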

The nature of data set [14]: Toxicity in zebra fish embryo assessed as decrease in spontaneous movement at 5 uM measured after 24 hpf by microscopic analysis. Set-up: species or system Danio rerio. As to conditions: zebrafish. The essentials: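 Normal AB embryos were exposed to compound or DMF vehicle (1:1000) from 4 to 24 hpf. Ten embryos per group were chosen at random. Spontaneous movement was recorded for 5 min under a stereoscopic dissecting microscope and expressed as frequency per min. Values are mean ±SD of three independent experiments.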

Data set [15] is described as follows: Toxicity in zebrafish embryos assessed as embryo malformation rate at 1 to 20 uM measured after 96 hpf relative to control. Set-up: species or system Danio rerio. Particulars: in vivo.
Data set [16] concerns H9c2. The data set is described as follows: Cardioprotective activity against H2O2- induced toxicity in rat H9c2 cells assessed as increase in survival rate at 50 uM incubated for 8 hrs co-treated with 400 uM H2O2 measured after 24 hrs by MTT assay relative to control. In kind it is functional. The procedure, abridged: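 H9c2 cardiomyocytes injured with H2O2 (50, 200 or 400 µM) for 8 h together with compound (10–100 µM). Survival rate measured against the H2O2 model group. Six independent experiments, mean ± sd.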

Data set [17] in a line: Toxicity in zebra fish assessed as survival rate at 0.5 uM measured after 120 hpf by microscopic analysis. Set-up: species or system Danio rerio. As to conditions: zebrafish. The essentials:
as §3

Data set [18] in a line: Induction of H2S generation assessed as half life at 150 uM incubated at 22 degC and pH 1.2 by fluorescence spectrophotometry. It counts as functional. The procedure, abridged:
as §1

Data set [19] in a line: Induction of H2S generation assessed as half life at 150 uM incubated at 22 degC and pH 7.4 by fluorescence spectrophotometry. In kind it is functional. The essentials:
as §1

The subject of data set [20] is RAW264.7. The data set is described as follows: Anti-inflammatory activity in mouse RAW264.7 cells assessed as inhibition of LPS-induced NO production at 100 uM preincubated for 4 hr followed by LPS addition and measured after 24 hrs relative to control. It counts as functional. The essentials:
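RAW264.7 cells exposed to LPS 1 µg/mL with compound (20 and 100 µM) for 24 h. Nitrite in medium measured by Griess reagent, […], against a sodium nitrite standard curve (0–100 µM). Four parallel groups, mean ± SD.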

For data set [21], the system named is RAW264.7. The data set is described as follows: Anti-inflammatory activity in mouse RAW264.7 cells assessed as inhibition of LPS-induced IL-10 production at 20 uM preincubated for 4 hr followed by LPS addition and measured after 24 hrs. In kind it is functional, cell-based. The procedure, abridged: (§4)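 RAW264.7 cells given LPS 1 µg/mL with compound for 24 h, then lysed in RIPA and centrifuged. Protein was set to 0.1 mg/mL by BCA and mouse cytokine levels measured by sandwich ELISA kit. Four parallel groups, mean ± SD.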

In data set [22] the test system is RAW264.7. The data set is described as follows: Anti-inflammatory activity in mouse RAW264.7 cells assessed as inhibition of LPS-induced TNFalpha production at 20 uM preincubated for 4 hr followed by LPS addition and measured after 24 hrs relative to control. It counts as functional, cell-based. The essentials:
as §4

Data set [23] has as its system H9c2. The data set is described as follows: Cardioprotective activity against H2O2- induced toxicity in rat H9c2 cells assessed as decrease in MDA level at 10 to 100 uM pretreated with H202 for 8 hrs followed by compound addition measured after 24 hrs. In kind it is functional, cell-based. Particulars: dose microM 10-100, time 8.0 hrs.
Data set [24] relates to H9c2. The data set is described as follows: Cytoprotective activity against H2O2-induced toxicity in rat H9c2 cells assessed as increase in SOD level at 10 to 100 uM pretreated with H202 for 8 hrs followed by compound addition measured after 24 hrs. Particulars: dose microM 10-100, time 8.0 hrs. It counts as functional, cell-based.
The nature of data set [25]: Toxicity in zebrafish embryos assessed as embryo malformation rate at 20 uM measured after 96 hpf relative to control. As to conditions: in vivo. Further details: species or system Danio rerio.

For `S=P1(c2ccccc2)NCCCO1` (stereo unspecified), in [1], the solubility result is “Insoluble”. Further, in [2], the Kinetic_solubility entry is given as “Soluble”. For the same compound, the Retention_time in data set [3] came to 9.649 min; in data set [8], 8.63 min. The Cmax in data set [4] came to 26.5 µM; in [5], 34.8 µM; in data set [6] it was 25.1 µM; in data set [7], 25.6 µM. The Drug metabolism result in data set [9] and in data set [10] was “Metabolite_Detected” in each case. The IC50 with HepG2 is 629 µM; in the data set with MCF7, 752 µM. Further, the Activity is 628 10^9/L in data set [11]; “Toxic” in data set [12]; 50% in data set [13]; “Toxic” in data set [14]; 2% in data set [15]; 5.1% in the data set with H9c2 [16]. The Activity entry in data set [17] is reported as “Non-Toxic”. Besides, the T1/2 in data set [18] turned out to be 35 min; in data set [19], 36.8 min.

For `O=C([O-])[C@H](Cc1cc2ccccc2[nH]1)NP([O-])(=S)c1ccccc1.[Li+].[Li+]` (stereo partly specified), the Cmax came out at 124 µM in data set [4], 124 µM in [5], 117 µM in data set [6] and 118 µM in data set [7]. In addition, in data set [8], the Retention_time is 7.9 min. Moreover, the IC50 came out at 315 µM with HepG2 and 838 µM with MCF7. The Activity in data set [11] was 530 10^9/L; in data set [12] it was “Toxic”; in [13], 50%; in data set [14] it was “Toxic”; in data set [17], “Non-Toxic”; in data set [25] it was 5%. Besides, in the data set on RAW264.7 [20], the inhibition at 100 µM came out at 50%. In addition, the outcome with RAW264.7 [21], in the data set on RAW264.7 [22], in the data set with H9c2 [23] and in the data set with H9c2 [24] was Active. Moreover, the T1/2 in data set [18] was 2.97 min; in [19], 6.97 min.
